Compound activity: PubChem, several laboratories
PRMT1 inh = PRMT1 (human) inhibition, primary screen. hit rate 1.3% among 370,000. inhibition, % at 2.79 µM. Q99873. recombinant PRMT1, activity-based probe fluorescence polarization. AID 652257;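 active means inhibition above about 21% made by adding two undisclosed values, limit read from the data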
TDP2 absorb = TDP2 (human) inhibition, absorbance primary screen; recombinant TDP2, T5PNP hydrolysis, p-nitrophenol absorbance 415 nm; inhibition, % at 12.8 µM; hit rate 0.34% among 370,000; AID 720702;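 active means inhibition above the mean of all tested compounds plus 3 SD, set per campaign, cut at about 25% in these data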;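 further: 0% = DMSO with enzyme and 100% = buffer with substrate but no TDP2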
Target sequence (O95551 whole entry, looked up): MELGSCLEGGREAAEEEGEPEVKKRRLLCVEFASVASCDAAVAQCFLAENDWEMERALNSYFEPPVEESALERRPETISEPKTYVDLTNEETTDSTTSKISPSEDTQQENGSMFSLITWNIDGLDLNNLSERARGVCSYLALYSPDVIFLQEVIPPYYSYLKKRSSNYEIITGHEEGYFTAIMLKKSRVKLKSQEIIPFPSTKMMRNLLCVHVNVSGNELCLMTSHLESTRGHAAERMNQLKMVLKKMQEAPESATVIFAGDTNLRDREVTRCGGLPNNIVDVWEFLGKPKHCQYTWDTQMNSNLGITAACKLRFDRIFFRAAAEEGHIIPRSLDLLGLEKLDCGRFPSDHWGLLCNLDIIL
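System – recombinant human TDP2 · Amount – 120 nM TDP2 per well · Buffer or medium – Mg2+-containing Tris-HCl buffer, pH 7.5 · Reagent – T5PNP substrate, 5 mM · Dosing – 12.8 µM single point, 1% DMSO · Incubation – 2 h at 37 °C · Measured by – epi absorbance · Read-out basis – percent inhibition · Benchmarks – high control without enzyme, low control DMSO plus TDP2 · Repeats – singlicate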
PAD4 FP inh = inhibitors of human PAD4 | hit rate 0.41% among 330,000 | recombinant PAD4, RCA probe fluorescence polarization | AID 485272 | inhibition, % at 6.36 µM | Q9UM07;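 active means percent inhibition above a cutoff equal to the mean of all tested compounds plus 3 SD, cut at about 15% in these data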;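 further: 0% = PAD4 with RCA probe and DMSO and 100% = probe without PAD4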
GSTO1 counter = blocks human GSTO1 in RBBP9 counter-screen; hit rate 1.1% among 300,000; recombinant GSTO1, activity-based probe fluorescence polarization; inhibition, % at 5.96 µM; P78417;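 active means inhibition above the campaign mean inhibition plus 3 SD, cut at about 35% in these data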;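 further: 0% = GSTO1-1 with DMSO and 100% = wells lacking GSTO1-1 enzyme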
Target sequence (P78417 whole entry, looked up): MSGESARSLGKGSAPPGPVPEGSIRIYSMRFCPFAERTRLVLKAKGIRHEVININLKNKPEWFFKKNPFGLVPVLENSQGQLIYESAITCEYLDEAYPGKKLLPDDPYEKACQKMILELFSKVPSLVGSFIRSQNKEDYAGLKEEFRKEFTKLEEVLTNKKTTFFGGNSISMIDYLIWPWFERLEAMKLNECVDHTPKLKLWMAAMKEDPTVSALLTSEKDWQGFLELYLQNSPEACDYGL
Apaf-1 inh = human Apaf-1 inhibition; O14727; reconstituted apoptosome caspase-3 activity, DEVD-Rh110 fluorescence; inhibition, % at 20 µM; hit rate 0.71% among 330,000; AID 489030; active means inhibition of at least 40% at 20 µM;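 further: plate controls were DMSO wells for no effect and DEVD-CHO caspase inhibitor wells for full effect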
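Assay system – apoptosome proteins · Medium – Hepes buffer, pH 7.5 · Also added – cytochrome c with DEVD-Rh110 · Timing – 30 min compound preincubation, 50 min activation, room temperature · Detection – Rh110 fluorescence, excitation 480 nm, emission 540 nm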
PRMT1 confirm = confirmation of human PRMT1 inhibitors | hit rate 42% among 3,300 | inhibition, % at 2.79 µM | recombinant His-PRMT1, activity-based probe fluorescence polarization | shares compounds with PRMT1 inh;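 active means mean inhibition across replicates above the hit cutoff derived for the earlier primary screen, cut at about 22% in these data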
Active calls of the source: *; . = not tested or not shown. The list is not random: actives were taken first. Their share in the collection is about 2.6%.

SMILES	PRMT1 inh	TDP2 absorb	PAD4 FP inh	GSTO1 counter	Apaf-1 inh	PRMT1 confirm
COC(=O)COc1ccc2c(c1)O/C(=C\c1ccco1)C2=O	31.3*	-3.0	-5.8	8.7	7.0	1.3
N#CC1=C2SCN(Cc3ccco3)CN2C(=O)CC1c1c(F)cccc1Cl (centres undefined)	52.2*	-0.6	1.8	4.9	3.1	7.7
O=C(Nc1ccncc1)c1ccc(Cl)c(Cl)c1	27.6*	2.1	-5.3	-0.3	7.0	-4.8
Cc1cccc(COc2ccccc2C(=O)N(C)CC(=O)Nc2cccc(F)c2)c1	-1.6	-11.2	4.2	.	29.6	.
Cc1nc2ccccc2c(=O)n1/N=C/c1ccccc1O	-1.3	5.4	3.9	-1.1	-5.7	.
Cc1ccc(Cn2c(=S)[nH]c3ccc(N4CCOCC4)cc3c2=O)o1	68.7*	-9.8	-4.2	16.1	21.0	60.9*
COc1ccc(S[C@]2(C(=O)N(C)C)CC(=O)N(C(=O)C3CC3)[C@@H]2c2ccc(OC)cc2)cc1	41.6*	-3.7	.	.	.	34.0*
CC(C)n1cc(/C=C/c2cc[n+](C)cc2)c2ccccc21	30.6*	-1.6	.	.	2.7	18.6
CCc1cc2c(=O)n(Cc3ccco3)c(SCC(=O)N3CCCc4ccccc43)nc2s1	46.4*	-4.7	-6.1	-3.2	19.8	10.3
O=C(CSc1nc(O)c(Cc2ccccc2)c(=O)[nH]1)N1CCOCC1	-2.9	13.3	0.6	11.4	-17.1	.
COc1ccc(S[C@]2(C(=O)N3CCN(C(C)=O)CC3)CC(=O)N(C(=O)C3CC3)[C@@H]2c2ccc(OC)cc2)cc1	52.9*	-3.0	.	.	.	43.9*
Cc1ccc(C)c(NC(=O)C2CC3CCC2C3)c1 (centres undefined)	2.9	4.8	-8.7	-2.3	-2.4	.
O=C(O)c1ccc(CN2C(=O)CSC2=S)cc1	28.7*	-7.7	-142.2	-7.2	8.1	4.7
CCOC(=O)c1c(-c2ccc(C)o2)csc1NC(=O)CN1CCCCC1	43.4*	-8.5	-5.0	11.9	16.7	9.0
COC(=O)c1ccc(N2C(=O)CC(SCC(=O)Nc3ccc(OC)cc3)C2=O)cc1 (centres undefined)	52.8*	-7.8	1.4	13.4	-22.0	48.6*
Cc1cc(C)n(CC(=O)NC2C(=O)N3C(C(=O)O)=C(CSc4nnc(C)s4)CSC23)n1 (centres undefined)	35.0*	-2.5	-0.2	6.3	-10.1	20.0
CCCCCC(=O)N/N=C/c1ccc([N+](=O)[O-])o1	2.6	-8.1	-12.7	9.2	5.9	.
CC(CCc1ccccc1)NC(=O)CN1CCN(Cc2ccccc2)C1=O (centres undefined)	-1.2	-4.0	-2.3	0.7	-3.2	.
CCOC(=O)c1c(-c2cc(OC)c(OC)c(OC)c2)csc1N	-3.4	-8.6	.	.	.	.
O=[N+]([O-])c1ccc(Sc2cccc[n+]2[O-])c2nonc12	87.5*	0.4	.	.	.	90.8*
CCCC(=O)N1CCC[C@]2(CC[C@H](CCC(C)=O)O2)C1	4.3	-2.1	.	.	.	.
CCCNC(=O)N1C[C@H](O)COC[C@@H]2O[C@@H](CC(=O)NCCCN3CCOCC3)CC[C@H]21	-3.7	8.1	.	.	.	.
c1ccc(N=NC2=NN(c3ccccc3)CS2)cc1	1.8	-3.5	.	.	.	.
COc1ccc(CCNC(=O)c2ccc(-c3cccc([N+](=O)[O-])c3)o2)cc1OC	-1.3	1.6	-5.6	-5.2	7.6	.
O=C1/C(=C/c2ccccn2)SC(=S)N1Nc1ncc(C(F)(F)F)cc1Cl	34.1*	-7.2	.	.	.	18.8
SMILES	PRMT1 inh	TDP2 absorb	PAD4 FP inh	GSTO1 counter	Apaf-1 inh	PRMT1 confirm
CC(=O)Nc1ccc(C2=NNC(=NCC3CCCO3)SC2)cc1 (centres undefined)	40.9*	-6.0	12.9	2.4	.	33.2*
Cc1ccc(NC(=O)CC(=O)Nc2ccc(C)c(C)c2)cc1C	-1.5	-11.6	-1.3	-2.0	12.1	.
CC1CCN(S(=O)(=O)c2ccc3c(c2)N(C)C(=O)CC(=O)N3C)CC1	47.2*	1.2	0.0	6.1	-1.3	44.2*
COc1ccc(-n2c(SCC(=O)Nc3ccc4c(c3)OCO4)nc3sc4c(c3c2=O)CCCC4)cc1	1.5	-0.7	.	.	.	.
CCCNC(=O)Cn1sc2nc(C)cc(C)c2c1=O	93.3*	1.9	-1.0	5.5	-2.6	94.3*
C/C(=N\NS(=O)(=O)c1ccc(C)c([N+](=O)[O-])c1)c1ccc2c(c1)OCO2	-2.8	-5.5	-2.4	6.4	-16.0	.
CCN(CC)S(=O)(=O)c1ccc(C(=O)/C=C/c2ccc(-c3ccc([N+](=O)[O-])cc3)o2)cc1	10.7	3.4	-2.2	9.8	-0.7	.
CCOC(=O)C1CCN(C(=O)C(C)(C)NC(=O)Nc2ccc(Cl)cc2Cl)CC1	-4.8	-2.6	.	.	.	.
Cc1cc2nc(-c3ccco3)c(CC(C)(C)C)n2c(C)c1Br	6.4	2.5	.	.	.	.
CCN1CCN(C(=S)c2ccc(Br)cc2)CC1	36.1*	4.5	-6.2	-3.3	-17.5	34.7*
Cc1cc(C)n2nc(SCC(=O)NC(=O)c3ccccc3)nc2n1	2.4	-4.1	-6.2	.	-3.4	.
O=S(=O)(/N=C(\c1ccc(Cl)cc1)N1CCOCC1)c1ccccc1	-0.1	-0.8	1.1	3.5	-3.4	.
COc1ccc(NC(=O)CSc2nnc(-c3ccncc3)o2)c(OC)c1	-0.1	-7.9	1.6	0.1	0.4	.
O=C(C1CCCN1S(=O)(=O)c1ccc([N+](=O)[O-])cc1)N1CCN(c2ccccc2)CC1 (centres undefined)	3.1	5.3	.	.	.	.
CCOC(=O)CC[C@@H]1CC[C@]2(CCCN(Cc3cccs3)C2)O1	-2.9	1.2	.	.	.	.
O=C(CCSc1ccc(Cl)cc1)c1ccco1	40.7*	-12.4	1.6	-3.9	3.9	66.3*
CC(=O)Nc1ccc(SCC(=O)NC(=O)c2ccc(S(=O)(=O)N(C)C)cc2)cc1	50.2*	-6.9	11.1	.	-14.4	42.6*
c1ccc2c(C3=NNC(=NC4CC4)SC3)c[nH]c2c1	37.9*	1.2	1.2	1.5	0.0	3.4
O=C(CC(Sc1ccccc1)c1cccs1)c1ccco1 (centres undefined)	80.3*	-3.7	4.8	-0.3	-4.4	83.4*
COC(=O)[C@H](C(C)C)N1CCc2nnn(CC3CCCCC3)c2-c2cc(F)ccc2S1(=O)=O	-6.3	-7.7	.	.	.	.
CN(C)c1ccc2nc3c(=O)[nH]c(=O)nc-3n(CC(O)C(O)C(O)CO)c2c1 (centres undefined)	80.3*	1.9	-110.8	-148.7	30.9	55.0*
CCOC(=O)c1c(-c2ccc(C)o2)csc1NC(=O)CN1CCN(CC)CC1	78.6*	8.7	0.8	-2.5	1.4	2.9
COC(=O)C1CN(Cc2cn(Cc3ccc(Cl)cc3)nn2)CCS(=O)(=O)N1Cc1ccc(C)cc1 (centres undefined)	1.8	0.0	.	.	.	.
Cc1ccc(N2C(=O)C3C(C2=O)N2CCCN2C3c2ccccc2)cc1C (centres undefined)	1.0	6.8	0.9	-3.7	-3.0	.
CCCCCCSc1cc(-c2nc3cc(C)ccn3c2NCCCC)ccc1OC	0.2	-5.9	0.7	8.8	23.0	.
